In brackets after ≈: the same amount, converted by molar mass.
Legend:
Assay type in all cases: functional
Staphylococcus aureus [1] = test: Antimicrobial activity against tetracycline-susceptible Staphylococcus aureus isolate 101 by CLSI dilution method
Staphylococcus aureus [2] = test: Antimicrobial activity against tetracycline-resistant Staphylococcus aureus isolate 158 harboring tetK gene by CLSI dilution method
Enterococcus faecalis [3] = test: Antimicrobial activity against tetracycline-susceptible Enterococcus faecalis isolate 103 by CLSI dilution method
Outline: (§1)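 Broth microdilution per CLSI in fresh cation-adjusted Mueller Hinton broth, kept at 4 °C before testing, with defibrinated horse blood added as appropriate. Strains were from ATCC. MIC in µg/mL. Runs were accepted when comparator antibiotics against ATCC quality-control strains fell within recommended ranges.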

Enterococcus faecalis [4] = test: Antimicrobial activity against tetracycline-resistant Enterococcus faecalis isolate 159 harboring […] gene by CLSI dilution method
Streptococcus pneumoniae [5] = test: Antimicrobial activity against tetracycline-susceptible Streptococcus pneumoniae isolate 106 by CLSI dilution method; outline: as §1
Streptococcus pneumoniae [6] = test: Antimicrobial activity against tetracycline-resistant Streptococcus pneumoniae isolate 160 harboring tetM gene by CLSI dilution method
Escherichia coli [7] = test: Antimicrobial activity against tetracycline-resistant Escherichia coli isolate 155 harboring tetA gene by CLSI dilution method
Acinetobacter baumannii = test: Antimicrobial activity against tetracycline-susceptible Acinetobacter baumannii isolate 110 by CLSI dilution method; outline: as §1
Pseudomonas aeruginosa = test: Antimicrobial activity against tetracycline-susceptible Pseudomonas aeruginosa isolate 111 by CLSI dilution method; outline: as §1
Enterobacter cloacae = test: Antimicrobial activity against tetracycline-susceptible Enterobacter cloacae isolate 108 by CLSI dilution method; outline: as §1
Klebsiella pneumoniae [8] = test: Antimicrobial activity against tetracycline-susceptible Klebsiella pneumoniae isolate 109 by CLSI dilution method; outline: as §1
Klebsiella pneumoniae [9] = test: Antimicrobial activity against tetracycline-resistant Klebsiella pneumoniae isolate 153 harboring tetA gene by CLSI dilution method
Escherichia coli [10] = test: Antimicrobial activity against tetracycline-susceptible Escherichia coli isolate 107 by CLSI dilution method; outline: as §1
Staphylococcus aureus [11] = test: Antimicrobial activity against methicillin-, tetracycline-resistant Staphylococcus aureus isolate 161 harboring tetM gene by CLSI dilution method

Compound: CN(C)Cc1ccc2c(F)c3c(c(O)c2c1)C(=O)C1=C(O)[C@]2(O)C(=O)C(C(N)=O)=C(O)[C@@H](N(C)C)[C@@H]2C[C@@H]1C3
- MIC (Staphylococcus aureus [1]): 0.5 µg/mL (≈ 0.927 µM)
- MIC (Staphylococcus aureus [2]): 0.25 µg/mL (≈ 0.463 µM)
- MIC (Enterococcus faecalis [3]): 0.25 µg/mL (≈ 0.463 µM)
- MIC (Enterococcus faecalis [4]): 1 µg/mL (≈ 1.85 µM)
- MIC (Streptococcus pneumoniae [5]): 0.0156 µg/mL (≈ 0.0289 µM)
- MIC (Streptococcus pneumoniae [6]): 8 µg/mL (≈ 14.8 µM)
- MIC (Escherichia coli [7]): 4 µg/mL (≈ 7.41 µM)
- MIC (Acinetobacter baumannii): 0.5 µg/mL (≈ 0.927 µM)
- MIC (Pseudomonas aeruginosa): 32 µg/mL (≈ 59.3 µM)
- MIC (Enterobacter cloacae): 4 µg/mL (≈ 7.41 µM)
- MIC (Klebsiella pneumoniae [8]): 2 µg/mL (≈ 3.71 µM)
- MIC (Klebsiella pneumoniae [9]): 4 µg/mL (≈ 7.41 µM)

Compound: CN(C)Cc1cccc2c(O)c3c(cc12)C[C@H]1C[C@H]2[C@H](N(C)C)C(O)=C(C(N)=O)C(=O)[C@@]2(O)C(O)=C1C3=O
- MIC (Staphylococcus aureus [1]): 1 µg/mL (≈ 1.92 µM)
- MIC (Staphylococcus aureus [2]): 0.5 µg/mL (≈ 0.959 µM)
- MIC (Enterococcus faecalis [3]): 1 µg/mL (≈ 1.92 µM)
- MIC (Enterococcus faecalis [4]): 32 µg/mL (≈ 61.4 µM)
- MIC (Streptococcus pneumoniae [5]): 0.25 µg/mL (≈ 0.479 µM)
- MIC (Streptococcus pneumoniae [6]): 2 µg/mL (≈ 3.83 µM)
- MIC (Escherichia coli [10]): 4 µg/mL (≈ 7.67 µM)
- MIC (Escherichia coli [7]): > 32 µg/mL
- MIC (Acinetobacter baumannii): 16 µg/mL (≈ 30.7 µM)
- MIC (Pseudomonas aeruginosa): > 32 µg/mL
- MIC (Enterobacter cloacae): > 32 µg/mL
- MIC (Klebsiella pneumoniae [9]): > 32 µg/mL

Compound: CN(C)CCOc1c2c(c(O)c3cc(CN4CCC4)ccc13)C(=O)C1=C(O)[C@]3(O)C(=O)C(C(N)=O)=C(O)[C@@H](N(C)C)[C@@H]3C[C@@H]1C2
- MIC (Staphylococcus aureus [1]): 4 µg/mL (≈ 6.44 µM)
- MIC (Staphylococcus aureus [11]): 8 µg/mL (≈ 12.9 µM)
- MIC (Staphylococcus aureus [2]): 4 µg/mL (≈ 6.44 µM)
- MIC (Enterococcus faecalis [3]): 8 µg/mL (≈ 12.9 µM)
- MIC (Streptococcus pneumoniae [5]): 1 µg/mL (≈ 1.61 µM)
- MIC (Streptococcus pneumoniae [6]): 2 µg/mL (≈ 3.22 µM)
- MIC (Escherichia coli [10]): 8 µg/mL (≈ 12.9 µM)
- MIC (Escherichia coli [7]): > 32 µg/mL
- MIC (Acinetobacter baumannii): > 32 µg/mL
- MIC (Pseudomonas aeruginosa): > 32 µg/mL
- MIC (Enterobacter cloacae): 16 µg/mL (≈ 25.8 µM)
- MIC (Klebsiella pneumoniae [8]): 32 µg/mL (≈ 51.6 µM)
- MIC (Klebsiella pneumoniae [9]): > 32 µg/mL

Compound: CCCN(CCC)c1c2c(c(O)c3cc(CN4CCC4)ccc13)C(=O)C1=C(O)[C@]3(O)C(=O)C(C(N)=O)=C(O)[C@@H](N(C)C)[C@@H]3C[C@@H]1C2
- MIC (Staphylococcus aureus [1]): 0.5 µg/mL (≈ 0.79 µM)
- MIC (Staphylococcus aureus [2]): 0.5 µg/mL (≈ 0.79 µM)
- MIC (Enterococcus faecalis [3]): 0.5 µg/mL (≈ 0.79 µM)
- MIC (Enterococcus faecalis [4]): 4 µg/mL (≈ 6.32 µM)
- MIC (Streptococcus pneumoniae [5]): 0.125 µg/mL (≈ 0.198 µM)
- MIC (Streptococcus pneumoniae [6]): 0.5 µg/mL (≈ 0.79 µM)
- MIC (Escherichia coli [10]): 32 µg/mL (≈ 50.6 µM)
- MIC (Escherichia coli [7]): > 32 µg/mL
- MIC (Acinetobacter baumannii): 8 µg/mL (≈ 12.6 µM)
- MIC (Pseudomonas aeruginosa): > 32 µg/mL
- MIC (Enterobacter cloacae): > 32 µg/mL
- MIC (Klebsiella pneumoniae [8]): > 32 µg/mL
- MIC (Klebsiella pneumoniae [9]): > 32 µg/mL

Compound: CN(C)C1CN(Cc2ccc3cc4c(c(O)c3c2)C(=O)C2=C(O)[C@]3(O)C(=O)C(C(N)=O)=C(O)[C@@H](N(C)C)[C@@H]3C[C@@H]2C4)C1
- MIC (Staphylococcus aureus [1]): 2 µg/mL (≈ 3.47 µM)
- MIC (Staphylococcus aureus [2]): 1 µg/mL (≈ 1.73 µM)
- MIC (Enterococcus faecalis [3]): 1 µg/mL (≈ 1.73 µM)
- MIC (Streptococcus pneumoniae [5]): 0.0625 µg/mL (≈ 0.108 µM)
- MIC (Streptococcus pneumoniae [6]): 1 µg/mL (≈ 1.73 µM)
- MIC (Escherichia coli [7]): 16 µg/mL (≈ 27.7 µM)
- MIC (Acinetobacter baumannii): 4 µg/mL (≈ 6.94 µM)
- MIC (Pseudomonas aeruginosa): > 32 µg/mL
- MIC (Klebsiella pneumoniae [9]): 8 µg/mL (≈ 13.9 µM)

Compound: CN(C)[C@@H]1C(O)=C(C(N)=O)C(=O)[C@@]2(O)C(O)=C3C(=O)c4c(cc5ccc(CN6CC(C#N)C6)cc5c4O)C[C@H]3C[C@@H]12
- MIC (Staphylococcus aureus [1]): 1 µg/mL (≈ 1.79 µM)
- MIC (Staphylococcus aureus [11]): 2 µg/mL (≈ 3.58 µM)
- MIC (Staphylococcus aureus [2]): 1 µg/mL (≈ 1.79 µM)
- MIC (Enterococcus faecalis [3]): 1 µg/mL (≈ 1.79 µM)
- MIC (Enterococcus faecalis [4]): 4 µg/mL (≈ 7.16 µM)
- MIC (Streptococcus pneumoniae [5]): 0.25 µg/mL (≈ 0.448 µM)
- MIC (Streptococcus pneumoniae [6]): 1 µg/mL (≈ 1.79 µM)
- MIC (Escherichia coli [10]): 4 µg/mL (≈ 7.16 µM)
- MIC (Escherichia coli [7]): > 32 µg/mL
- MIC (Pseudomonas aeruginosa): > 32 µg/mL
- MIC (Klebsiella pneumoniae [8]): 8 µg/mL (≈ 14.3 µM)
- MIC (Klebsiella pneumoniae [9]): 32 µg/mL (≈ 57.3 µM)

Compound: CCCNc1c2c(c(O)c3cc(CN4CCC4)ccc13)C(=O)C1=C(O)[C@]3(O)C(=O)C(C(N)=O)=C(O)[C@@H](N(C)C)[C@@H]3C[C@@H]1C2
- MIC (Staphylococcus aureus [1]): 4 µg/mL (≈ 6.77 µM)
- MIC (Staphylococcus aureus [2]): 4 µg/mL (≈ 6.77 µM)
- MIC (Enterococcus faecalis [3]): 4 µg/mL (≈ 6.77 µM)
- MIC (Enterococcus faecalis [4]): 16 µg/mL (≈ 27.1 µM)
- MIC (Streptococcus pneumoniae [5]): 0.5 µg/mL (≈ 0.846 µM)
- MIC (Streptococcus pneumoniae [6]): 2 µg/mL (≈ 3.39 µM)
- MIC (Escherichia coli [10]): 16 µg/mL (≈ 27.1 µM)
- MIC (Escherichia coli [7]): > 32 µg/mL
- MIC (Acinetobacter baumannii): 16 µg/mL (≈ 27.1 µM)
- MIC (Pseudomonas aeruginosa): > 32 µg/mL
- MIC (Enterobacter cloacae): > 32 µg/mL
- MIC (Klebsiella pneumoniae [8]): 32 µg/mL (≈ 54.2 µM)
- MIC (Klebsiella pneumoniae [9]): > 32 µg/mL

Compound: CN(C)c1ccc(O)c2c1C[C@H]1C[C@H]3[C@H](N(C)C)C(O)=C(C(N)=O)C(=O)[C@@]3(O)C(O)=C1C2=O [MINOCYCLINE]
- MIC (Staphylococcus aureus [1]): 0.0625 µg/mL (≈ 0.137 µM)
- MIC (Staphylococcus aureus [11]): 8 µg/mL (≈ 17.5 µM)
- MIC (Staphylococcus aureus [2]): 0.0313 µg/mL (≈ 0.0684 µM)
- MIC (Enterococcus faecalis [4]): 16 µg/mL (≈ 35 µM)
- MIC (Streptococcus pneumoniae [5]): < 0.0156 µg/mL
- MIC (Streptococcus pneumoniae [6]): 2 µg/mL (≈ 4.37 µM)
- MIC (Escherichia coli [10]): 0.5 µg/mL (≈ 1.09 µM)
- MIC (Escherichia coli [7]): 8 µg/mL (≈ 17.5 µM)
- MIC (Acinetobacter baumannii): 0.0625 µg/mL (≈ 0.137 µM)
- MIC (Pseudomonas aeruginosa): 16 µg/mL (≈ 35 µM)
- MIC (Enterobacter cloacae): 2 µg/mL (≈ 4.37 µM)
- MIC (Klebsiella pneumoniae [9]): 8 µg/mL (≈ 17.5 µM)

Compound: CN(C)[C@@H]1C(O)=C(C(N)=O)C(=O)[C@@]2(O)C(O)=C3C(=O)c4c(c(F)c5ccc(CNC6CC6)cc5c4O)C[C@H]3C[C@@H]12
- MIC (Staphylococcus aureus [11]): 2 µg/mL (≈ 3.63 µM)
- MIC (Enterococcus faecalis [3]): 0.5 µg/mL (≈ 0.907 µM)
- MIC (Enterococcus faecalis [4]): 2 µg/mL (≈ 3.63 µM)
- MIC (Streptococcus pneumoniae [5]): 0.0625 µg/mL (≈ 0.113 µM)
- MIC (Escherichia coli [10]): 2 µg/mL (≈ 3.63 µM)
- MIC (Escherichia coli [7]): 8 µg/mL (≈ 14.5 µM)
- MIC (Acinetobacter baumannii): 0.25 µg/mL (≈ 0.453 µM)
- MIC (Pseudomonas aeruginosa): > 32 µg/mL
- MIC (Enterobacter cloacae): 4 µg/mL (≈ 7.25 µM)
- MIC (Klebsiella pneumoniae [8]): 4 µg/mL (≈ 7.25 µM)
- MIC (Klebsiella pneumoniae [9]): 8 µg/mL (≈ 14.5 µM)

Compound: COc1c2c(c(O)c3cc(CNC(C)(C)C)ccc13)C(=O)C1=C(O)[C@]3(O)C(=O)C(C(N)=O)=C(O)[C@@H](N(C)C)[C@@H]3C[C@@H]1C2
- MIC (Staphylococcus aureus [1]): 0.25 µg/mL (≈ 0.431 µM)
- MIC (Staphylococcus aureus [2]): 0.25 µg/mL (≈ 0.431 µM)
- MIC (Enterococcus faecalis [3]): 0.25 µg/mL (≈ 0.431 µM)
- MIC (Streptococcus pneumoniae [5]): 0.0156 µg/mL (≈ 0.0269 µM)
- MIC (Streptococcus pneumoniae [6]): 0.5 µg/mL (≈ 0.863 µM)
- MIC (Escherichia coli [10]): 1 µg/mL (≈ 1.73 µM)
- MIC (Escherichia coli [7]): 8 µg/mL (≈ 13.8 µM)
- MIC (Acinetobacter baumannii): 2 µg/mL (≈ 3.45 µM)
- MIC (Pseudomonas aeruginosa): 16 µg/mL (≈ 27.6 µM)
- MIC (Klebsiella pneumoniae [9]): 8 µg/mL (≈ 13.8 µM)

Compound: CN(C)[C@@H]1C(O)=C(C(N)=O)C(=O)[C@@]2(O)C(O)=C3C(=O)c4c(cc5cc(N)ccc5c4O)C[C@H]3C[C@@H]12
- MIC (Enterococcus faecalis [3]): 4 µg/mL (≈ 8.34 µM)
- MIC (Streptococcus pneumoniae [5]): 2 µg/mL (≈ 4.17 µM)
- MIC (Streptococcus pneumoniae [6]): 8 µg/mL (≈ 16.7 µM)
- MIC (Escherichia coli [10]): > 32 µg/mL
- MIC (Escherichia coli [7]): > 32 µg/mL
- MIC (Acinetobacter baumannii): 16 µg/mL (≈ 33.4 µM)
- MIC (Pseudomonas aeruginosa): > 32 µg/mL
- MIC (Enterobacter cloacae): > 32 µg/mL
- MIC (Klebsiella pneumoniae [8]): > 32 µg/mL
- MIC (Klebsiella pneumoniae [9]): > 32 µg/mL

Reference: ChEMBL document CHEMBL1781932 (J Med Chem, 2011)
